Laboratory results as given in ChEMBL document CHEMBL3286129, “Optimization of peptidomimetic boronates bearing a P3 bicyclic scaffold as proteasome inhibitors” (Eur J Med Chem, 2014).
Calls of active or inactive are those of the source. No cut-off for these calls is given here.

Assays:
[1] = molecular target: T1, Proteasome Macropain subunit MB1 (Homo sapiens) (UniProt P28074); assay: Inhibition of chymotrypsin-like activity of 20S proteasome in human erythrocytes using Suc-Leu-Leu-Val-Tyr-AMC as substrate at 20 uM by fluorescence assay relative to control
T1 sequence (whole entry): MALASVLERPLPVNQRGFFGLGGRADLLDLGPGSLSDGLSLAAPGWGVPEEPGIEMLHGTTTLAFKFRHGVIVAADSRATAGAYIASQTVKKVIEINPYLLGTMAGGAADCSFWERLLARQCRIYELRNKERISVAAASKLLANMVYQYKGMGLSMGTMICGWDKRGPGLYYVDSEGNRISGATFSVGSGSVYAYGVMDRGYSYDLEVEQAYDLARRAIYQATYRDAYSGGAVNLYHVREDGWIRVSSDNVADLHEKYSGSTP
Outline: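 Single inhibitor concentration, equivalent DMSO as negative control. AMC fluorescence read at ex 380/em 460 nm; percent inhibition of ChT-L activity.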

[2] = molecular target: T2, Proteasome Macropain subunit MB1 (Homo sapiens, UniProt P28074); assay: Inhibition of chymotrypsin-like activity of 20S proteasome in human erythrocytes using Suc-Leu-Leu-Val-Tyr-AMC as substrate by fluorescence assay
T2 sequence (P28074 whole entry): T1 sequence (whole entry)

[3] = molecular target: Chymotrypsinogen A (Bos taurus, UniProt P00766); assay: Inhibition of bovine pancreatic alpha-chymotrypsin using Suc-Leu-Leu-Val-Tyr-AMC as substrate by fluorescence assay
Outline: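 Enzyme incubated at 20 °C in 50 mM Tris pH 8.0, 100 mM NaCl, 5 mM EDTA, 7.5% DMSO with varied inhibitor concentrations. Substrate hydrolysis followed for 10 min. Ki from progress curves; mean of three determinations.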

[4] = molecular target: T3, Proteasome component C5 (Homo sapiens, UniProt P20618); assay: Inhibition of PGPH-like activity of 20S proteasome in human erythrocytes using Z-Leu-Leu-Glu-AMC as substrate by fluorescence assay
T3 sequence (P20618 whole entry): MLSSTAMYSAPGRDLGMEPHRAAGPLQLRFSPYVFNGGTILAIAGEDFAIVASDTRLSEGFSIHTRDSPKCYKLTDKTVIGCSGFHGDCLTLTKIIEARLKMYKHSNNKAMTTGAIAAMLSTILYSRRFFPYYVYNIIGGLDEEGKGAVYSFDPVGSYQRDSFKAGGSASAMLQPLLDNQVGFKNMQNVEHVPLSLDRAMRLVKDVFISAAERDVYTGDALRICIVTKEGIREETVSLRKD
Outline: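 Human 20S proteasome 0.004 mg/mL, 30 °C, 50 mM Tris pH 7.5 with 25 mM KCl, 10 mM NaCl, 1 mM MgCl2, 0.03% SDS, 5% DMSO. Ki from 4-parameter IC50 fit of progress curves, corrected to zero substrate via Km. Mean of three.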

[5] = molecular target: Proteasome Macropain subunit (Homo sapiens) (UniProt P49721); assay: Inhibition of trypsin-like activity of 20S proteasome in human erythrocytes using Boc-Leu-Arg-Arg-AMC as substrate by fluorescence assay; type: cell-based
Outline: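 Human 20S proteasome 0.0025 mg/mL at 30 °C in 50 mM Tris pH 7.4, 50 mM NaCl, 0.5 mM EDTA, 0.03% SDS, 7.5% DMSO. Varied inhibitor concentrations; AMC release monitored continuously for 10 min, ex 380/em 460 nm. Ki derived from progress-curve IC50 fit.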

[6] = Cytotoxicity against human ovarian cancer cells assessed as cell growth at 10 uM relative to control; type: functional; conditions: Cancer cell lines, read-out: Activity
Outline: (§1)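 Single-concentration screen against a panel of human cancer cell lines. Each value is the mean percent growth across the cell lines of that tumour subpanel.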

[7] = Cytotoxicity against human renal cancer cells assessed as cell growth at 10 uM relative to control; type: functional; conditions: Cancer cell lines, read-out: Activity; outline: as §1
[8] = Cytotoxicity against human NSCLC cells assessed as cell growth at 10 uM relative to control; type: functional; conditions: read-out: Activity; outline: as §1
[9] = Cytotoxicity against human colon cancer cells assessed as cell growth at 10 uM relative to control; type: functional; conditions: Cancer cell lines, read-out: Activity; outline: as §1
[10] = Cytotoxicity against human CNSC cells assessed as cell growth at 10 uM relative to control; type: functional; conditions: read-out: Activity; outline: as §1
[11] = Cytotoxicity against human melanoma cells assessed as cell growth at 10 uM relative to control; type: functional; conditions: read-out: Activity; outline: as §1
[12] = Cytotoxicity against human leukemia cells assessed as cell growth at 10 uM relative to control; type: functional; conditions: read-out: Activity; outline: as §1
[13] = Cytotoxicity against human prostate cancer cells assessed as cell growth at 10 uM relative to control; type: functional; conditions: Cancer cell lines, read-out: Activity; outline: as §1
[14] = Cytotoxicity against human breast cancer cells assessed as cell growth at 10 uM relative to control; type: functional; conditions: Cancer cell lines, read-out: Activity; outline: as §1
[15] = system: PC-3; assay: Growth inhibition of human PC3 cells; type: functional
[16] = Growth inhibition of human RXF393 cells; type: functional; conditions: RXF 393
[17] = Growth inhibition of human UACC257 cells; type: functional; conditions: UACC-257
[18] = Growth inhibition of human MOLT4 cells; type: functional; conditions: MOLT-4
[19] = Growth inhibition of human OVCAR4 cells; type: functional; conditions: OVCAR-4
[20] = system: SK-MEL-2; assay: Growth inhibition of human SK-MEL-2 cells; type: functional
[21] = system: SK-MEL-5; assay: Growth inhibition of human SK-MEL-5 cells; type: functional
[22] = system: SN12C; assay: Growth inhibition of human SN12C cells; type: functional
[23] = system: MDA-MB-435; assay: Growth inhibition of human MDA-MB-435 cells; type: functional
[24] = system: NCI-H226; assay: Growth inhibition of human NCI-H226 cells; type: functional
[25] = system: HCT-116; assay: Growth inhibition of human HCT116 cells; type: functional
[26] = Growth inhibition of human HCT15 cells; type: functional; conditions: HCT-15
[27] = system: COLO 205; assay: Growth inhibition of human COLO205 cells; type: functional
[28] = Growth inhibition of human OVCAR8 cells; type: functional; conditions: OVCAR-8
[29] = Growth inhibition of human LOXIMVI cells; type: functional; conditions: LOX IMVI
[30] = Growth inhibition of human SF295 cells; type: functional; conditions: SF-295
[31] = system: MCF7; assay: Growth inhibition of human MCF7 cells; type: functional
[32] = system: SF-268; assay: Growth inhibition of human SF268 cells; type: functional
[33] = system: IGROV-1; assay: Growth inhibition of human IGROV1 cells; type: functional
[34] = system: TK-10; assay: Growth inhibition of human TK10 cells; type: functional
[35] = system: HT-29; assay: Growth inhibition of human HT-29 cells; type: functional
[36] = system: DU-145; assay: Growth inhibition of human DU145 cells; type: functional
[37] = Growth inhibition of human UACC62 cells; type: functional; conditions: UACC-62
[38] = system: CCRF-CEM; assay: Growth inhibition of human CCRF-CEM cells; type: functional
[39] = system: MDA-MB-231; assay: Growth inhibition of human MDA-MB-231 cells; type: functional
[40] = Growth inhibition of human BT549 cells; type: functional; conditions: BT-549
[41] = Growth inhibition of human OVCAR3 cells; type: functional; conditions: OVCAR-3
[42] = system: MDA-MB-468; assay: Growth inhibition of human MDA-MB-468 cells; type: functional
[43] = system: SR; assay: Growth inhibition of human SR cells; type: functional
[44] = system: Malme-3M; assay: Growth inhibition of human MALME-3M cells; type: functional
[45] = Growth inhibition of human NCI-ADR-RES cells; type: functional
[46] = Growth inhibition of human HOP92 cells; type: functional; conditions: HOP-92
[47] = Growth inhibition of human EKVX cells; type: functional
[48] = system: NCI-H460; assay: Growth inhibition of human NCI-H460 cells; type: functional
[49] = system: KM12; assay: Growth inhibition of human KM12 cells; type: functional
[50] = system: SNB-75; assay: Growth inhibition of human SNB75 cells; type: functional
[51] = system: CAKI-1; assay: Growth inhibition of human CAKI-1 cells; type: functional
[52] = system: 786-0; assay: Growth inhibition of human 786-0 cells; type: functional
[53] = system: U-251; assay: Growth inhibition of human U251 cells; type: functional
[54] = system: SK-MEL-28; assay: Growth inhibition of human SK-MEL-28 cells; type: functional
[55] = system: NCI-H322M; assay: Growth inhibition of human NCI-H322M cells; type: functional
[56] = Growth inhibition of human Hs 578T cells; type: functional
[57] = system: NCI-H522; assay: Growth inhibition of human NCI-H522 cells; type: functional
[58] = system: K562; assay: Growth inhibition of human K562 cells; type: functional
[59] = Growth inhibition of human SF539 cells; type: functional; conditions: SF-539
[60] = system: HL-60(TB); assay: Growth inhibition of human HL-60(TB) cells; type: functional
[61] = system: SNB-19; assay: Growth inhibition of human SNB19 cells; type: functional
[62] = system: ACHN; assay: Growth inhibition of human ACHN cells; type: functional
[63] = system: T47D; assay: Growth inhibition of human T47D cells; type: functional
[64] = system: A549; assay: Growth inhibition of human A549/ATCC cells; type: functional
[65] = Growth inhibition of human HCC2998 cells; type: functional; conditions: HCC 2998
[66] = system: HOP-62; assay: Growth inhibition of human HOP62 cells; type: functional
[67] = system: SK-OV-3; assay: Growth inhibition of human SKOV3 cells; type: functional
[68] = Growth inhibition of human UO31 cells; type: functional; conditions: UO-31
[69] = Growth inhibition of human OVCAR5 cells; type: functional; conditions: OVCAR-5
[70] = system: NCI-H23; assay: Growth inhibition of human NCI-H23 cells; type: functional
[71] = system: SW-620; assay: Growth inhibition of human SW620 cells; type: functional
[72] = system: RPMI-8226; assay: Growth inhibition of human RPMI8226 cells; type: functional
[73] = system: A498; assay: Growth inhibition of human A498 cells; type: functional
[74] = system: M14; assay: Growth inhibition of human M14 cells; type: functional

Proteasome Macropain subunit (Homo sapiens), sequence (P49721 whole entry): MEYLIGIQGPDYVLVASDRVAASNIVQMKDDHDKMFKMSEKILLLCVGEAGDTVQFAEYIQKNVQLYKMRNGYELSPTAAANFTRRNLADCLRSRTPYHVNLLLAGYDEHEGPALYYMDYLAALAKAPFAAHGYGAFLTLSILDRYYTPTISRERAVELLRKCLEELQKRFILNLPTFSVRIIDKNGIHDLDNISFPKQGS

CC(C)C[C@H](NC(=O)CCn1cc(Br)c2ncccc2c1=O)B(O)O
inhibition [1]: > 40% | Ki [2]: Not Active | Ki [3]: Not Active | Ki [4]: Not Active | inhibition [5]: inactive

COc1cc2ccn(CCC(=O)NCCC(C)C)c(=O)c2cc1OC
growth at 10 µM [6]: 103% | growth at 10 µM [7]: 95.3% | growth at 10 µM [8]: 99.2% | growth at 10 µM [9]: 106% | growth at 10 µM [10]: 98% | growth at 10 µM [11]: 106% | growth at 10 µM [12]: 108% | inhibition [5]: inactive | growth at 10 µM [13]: 103% | growth at 10 µM [14]: 103%

CC(C)C[C@H](NC(=O)[C@H](Cc1ccccc1)NC(=O)c1cnccn1)B(O)O [BORTEZOMIB]
GI50 [15]: 2.63 nM | GI50 [16]: 0.71 nM | GI50 [17]: 0.59 nM | GI50 [18]: 0.51 nM | GI50 [19]: 1.95 nM | GI50 [20]: 1.07 nM | GI50 [21]: 0.68 nM | GI50 [22]: 1.1 nM | GI50 [23]: 0.44 nM | GI50 [24]: 0.46 nM | GI50 [25]: 0.6 nM | GI50 [26]: 1.51 nM | GI50 [27]: 1.23 nM | GI50 [28]: 2.63 nM | GI50 [29]: 0.78 nM | GI50 [30]: 1.7 nM | GI50 [31]: 0.55 nM | GI50 [32]: 1.17 nM | Ki ([3]; read-out: Ki): 2400 nM | GI50 [33]: 2.24 nM | GI50 [34]: 1 nM | GI50 [35]: 0.95 nM | GI50 [36]: 1.7 nM | GI50 [37]: 0.91 nM | GI50 [38]: 0.35 nM | GI50 [39]: 1.26 nM | GI50 [40]: 0.55 nM | GI50 [41]: 0.54 nM | GI50 [42]: 1.48 nM | GI50 [43]: 0.85 nM | GI50 [44]: 0.45 nM | GI50 [45]: 12.3 nM | GI50 [46]: 1 nM | GI50 [47]: 3.02 nM | GI50 [48]: 4.47 nM | GI50 [49]: 1.7 nM | GI50 [50]: 2.04 nM | GI50 [51]: 0.66 nM | GI50 [52]: 1.44 nM | GI50 [53]: 1.55 nM | GI50 [54]: 0.46 nM | GI50 [55]: 17.8 nM | GI50 [56]: 1.02 nM | GI50 [57]: 1.44 nM | GI50 [58]: 1.17 nM | GI50 [59]: 0.59 nM | GI50 [60]: 1.9 nM | GI50 [61]: 2.04 nM | GI50 [62]: 0.79 nM | GI50 [63]: 0.6 nM | GI50 [64]: 3.09 nM | GI50 [65]: 0.6 nM | GI50 [66]: 4.47 nM | GI50 [67]: 13.8 nM | GI50 [68]: 1.05 nM | GI50 [69]: 1.55 nM | GI50 [70]: 1 nM | GI50 [71]: 0.55 nM | GI50 [72]: 0.23 nM | GI50 [73]: 0.48 nM | GI50 [74]: 0.93 nM
